Calls of active or inactive are those of the source.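 How the source made its calls: active means Cell killing by compound with TRAIL above both separate effects added together, at all three tested doses; inactive means the rest.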
System: MCF7 TRAIL potentiation, ATPlite luminescence, 24 h
Test: TRAIL cytotoxicity enhancement in resistant cancer cells, confirmation, cell-based, MCF7, ATPlite luminescence, 24 h (AID 1748)
Details: stronger effect = higher value
How it was run: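 Measured by: ATPlite luminescence | Assay system: TRAIL-resistant MCF7 cells | Schedule: 24 h settling, 4 h compound, 24 h TRAIL, 37 °C | Probe or stimulus: TRAIL, added after compound pretreatment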

[1] = compound alone 1.25 uM, at 1.25 µM
[2] = compound alone 2.5 uM, at 2.5 µM
[3] = compound alone, no TRAIL, at 5 µM
[4] = compound plus TRAIL 1.25 uM, at 1.25 µM
[5] = compound plus TRAIL 2.5 uM, at 2.5 µM

Question: With `CSc1nc(-c2ccc(C)cc2)nc(C(Cl)Cl)n1` as the compound, how does the cytotoxicity with TRAIL (at 5 µM) read?
Answer: 57% (inactive)

Question: What about the cytotoxicity [1] of the same compound?
Answer: 0%

Question: What about the cytotoxicity [2] of the same compound?
Answer: 8%

Question: What about the cytotoxicity [3] of the same compound?
Answer: 26%

Question: And the cytotoxicity with TRAIL [4]?
Answer: 37%

Question: What about the cytotoxicity with TRAIL [5] of the same compound?
Answer: 48%

Question: With `CCSc1nc(-c2ccccc2)nc(C(Cl)Cl)n1` as the compound, how does the cytotoxicity with TRAIL (at 5 µM) read?
Answer: 72%

Question: And the cytotoxicity [1]?
Answer: 0%

Question: And the cytotoxicity [2]?
Answer: 0%

Question: And the cytotoxicity [3]?
Answer: 28%

Question: And the cytotoxicity with TRAIL [4]?
Answer: 44%

Question: What about the cytotoxicity with TRAIL [5] of the same compound?
Answer: 52%

Question: What does the source list for `CSc1nc(-c2ccccc2)nc(C(Cl)Cl)n1`?
Answer: cytotoxicity with TRAIL (at 5 µM): 82% (inactive); cytotoxicity [1]: 0%; cytotoxicity [2]: 36%; cytotoxicity [3]: 55%; cytotoxicity with TRAIL [4]: 55%; cytotoxicity with TRAIL [5]: 74%
